Experimental data taken from ChEMBL document CHEMBL1955763, “Antimicrobial activity of sulfonamides containing 5-chloro-2-hydroxybenzaldehyde and 5-chloro-2-hydroxybenzoic acid scaffold” (Eur J Med Chem, 2012).
Converted amounts (≈) assume the structure as drawn.

Key:
[1] = tested on: Mycobacterium kansasii; assay: Antimycobacterial activity against Mycobacterium kansasii 235/80 after 21 days; assay type: functional; conditions: 235/80, 504 h
Summary of the method: (§1)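 Micromethod MIC in Sula semisynthetic medium, with compounds added as DMSO solutions at […]. Incubation at 37 °C. Inocula: M. kansasii 235/80 at dilution 10⁻⁴, clinical isolate 6509/96 at 10⁻⁵.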

[2] = tested on: Staphylococcus aureus; assay: Antibacterial activity against Staphylococcus aureus CCM 4516/08 after 48 hrs by broth microdilution method; assay type: functional; conditions: CCM 4516/08, 48 h
Summary of the method: (§2)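 Broth microdilution modified from standard M07-A07 in Mueller-Hinton broth at pH 7.4 (±0.2). Compounds were dissolved in DMSO. Inoculum in sterile water was adjusted to 0.5 McFarland (1.5 × 10⁸ CFU/mL). MIC was taken as IC₉₀, i.e. ≥90% growth reduction versus control, read visually and spectrophotometrically at 540 nm.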

[3] = tested on: Nakaseomyces glabratus; assay: Antifungal activity against Candida glabrata 20/I after 24 hrs by broth microdilution method; assay type: functional
Summary of the method: (§3)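 Microdilution broth per CLSI M27-A3 (yeasts) or M38-A2 (moulds) in RPMI 1640 with glutamine, buffered to pH 7.0 with 0.165 mol MOPS. Compounds were in DMSO. Final inoculum was 5 × 10³ ± 0.2 CFU/mL. Other conditions matched the antibacterial assay, with MIC as IC₉₀ read visually and at 540 nm. Determined twice, in duplicate.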

[4] = tested on: Trichophyton mentagrophytes; assay: Antifungal activity against Trichophyton mentagrophytes 445 after 24 hrs by broth microdilution method; assay type: functional; conditions: Trichophyton mentagrophytes, 445, 24 h
[5] = tested on: Mycobacterium kansasii; assay: Antimycobacterial activity against Mycobacterium kansasii 6509/96 after 21 days; assay type: functional; conditions: 6509/96, 504 h; summary of the method: as §1
[6] = tested on: Mycobacterium tuberculosis; assay: Antimycobacterial activity against Mycobacterium tuberculosis H37Rv 331/88 after 14 days; assay type: functional; conditions: H37Rv 331/88, 336 h
[7] = tested on: Klebsiella pneumoniae; assay: Antibacterial activity against Klebsiella pneumoniae D 11750/08 after 24 hrs by broth microdilution method; assay type: functional; conditions: D 11750/08, 24 h; summary of the method: as §2
[8] = tested on: Staphylococcus aureus; assay: Antibacterial activity against methicillin-resistant Staphylococcus aureus H 5996/08 after 24 hrs by broth microdilution method; assay type: functional; conditions: H 5996/08, 24 h
Summary of the method: (§4)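 Microdilution broth method modified from M07-A07, in Mueller-Hinton broth at pH 7.4 (±0.2). Compounds were dissolved in DMSO. Inoculum was made in sterile water to 0.5 McFarland (1.5 × 10⁸ CFU/mL). MIC was taken as IC₉₀, meaning ≥90% growth reduction versus the drug-free control. Growth was read visually and by absorbance at 540 nm.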

[9] = tested on: Pichia kudriavzevii; assay: Antifungal activity against Candida krusei E58 after 24 hrs by broth microdilution method; assay type: functional; conditions: E58, 24 h; summary of the method: as §3
[10] = tested on: Mycobacterium kansasii; assay: Antimycobacterial activity against Mycobacterium kansasii 235/80 after 14 days; assay type: functional; conditions: 235/80, 336 h; summary of the method: as §1
[11] = tested on: Staphylococcus epidermidis; assay: Antibacterial activity against methicillin-resistant Staphylococcus epidermidis H 6966/08 after 24 hrs by broth microdilution method; assay type: functional; conditions: H 6966/08, 24 h; summary of the method: as §4
[12] = tested on: Lichtheimia corymbifera; assay: Antifungal activity against Absidia corymbifera 272 after 24 hrs by broth microdilution method; assay type: functional; conditions: Lichtheimia corymbifera, 272, 24 h; summary of the method: as §3
[13] = tested on: Mycobacterium avium; assay: Antimycobacterial activity against isoniazid-, rifampicin-, ofloxacin-, ethambutol-resistant Mycobacterium avium 330/88 after 21 days; assay type: functional; conditions: 330/88, 504 h
Summary of the method: (§5)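 Micromethod in Sula semisynthetic medium, with compounds added as DMSO solutions over a two-fold series from 1000 down to 1. Inoculum for M. avium 330/88 was a 10⁻⁵ dilution. Plates were incubated at 37 °C and MIC was read after 14 and 21 days.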

[14] = tested on: Mycobacterium tuberculosis; assay: Antimycobacterial activity against Mycobacterium tuberculosis H37Rv 331/88 after 21 days; assay type: functional; conditions: H37Rv 331/88, 504 h; summary of the method: as §5
[15] = Selectivity ratio of IC50 for human HepG2 cell sto MIC100 for Mycobacterium kansasii 235/80; assay type: functional
[16] = tested on: Staphylococcus aureus; assay: Antibacterial activity against Staphylococcus aureus CCM 4516/08 after 24 hrs by broth microdilution method; assay type: functional; conditions: CCM 4516/08, 24 h; summary of the method: as §4
[17] = tested on: Candida tropicalis; assay: Antifungal activity against Candida tropicalis 156 after 24 hrs by broth microdilution method; assay type: functional; conditions: Candida tropicalis, 156, 24 h; summary of the method: as §3
[18] = tested on: Trichosporon asahii; assay: Antifungal activity against Trichosporon asahii 1188 after 24 hrs by broth microdilution method; assay type: functional; conditions: Trichosporon asahii, 1188, 24 h; summary of the method: as §3
[19] = tested on: Escherichia coli; assay: Antibacterial activity against Escherichia coli CCM 4517 after 24 hrs by broth microdilution method; assay type: functional; conditions: CCM 4517, 24 h; summary of the method: as §2
[20] = tested on: Mycobacterium kansasii; assay: Antimycobacterial activity against Mycobacterium kansasii 6509/96 after 7 days; assay type: functional; conditions: 6509/96, 168 h; summary of the method: as §1
[21] = tested on: Pseudomonas aeruginosa; assay: Antibacterial activity against Pseudomonas aeruginosa CCM 1961 after 24 hrs by broth microdilution method; assay type: functional; conditions: CCM 1961, 24 h; summary of the method: as §2
[22] = tested on: Staphylococcus aureus; assay: Antibacterial activity against methicillin-resistant Staphylococcus aureus H 5996/08 after 48 hrs by broth microdilution method; assay type: functional; conditions: H 5996/08, 48 h; summary of the method: as §4
[23] = Selectivity ratio of IC50 for human HepG2 cell sto MIC100 for Mycobacterium kansasii 6509/96; assay type: functional
[24] = tested on: Mycobacterium kansasii; assay: Antimycobacterial activity against Mycobacterium kansasii 235/80 after 7 days; assay type: functional; conditions: 235/80, 168 h; summary of the method: as §1
[25] = tested on: Staphylococcus epidermidis; assay: Antibacterial activity against methicillin-resistant Staphylococcus epidermidis H 6966/08 after 48 hrs by broth microdilution method; assay type: functional; conditions: H 6966/08, 48 h; summary of the method: as §4
[26] = tested on: Mycobacterium avium; assay: Antimycobacterial activity against isoniazid-, rifampicin-, ofloxacin-, ethambutol-resistant Mycobacterium avium 330/88 after 14 days; assay type: functional; conditions: 330/88, 336 h; summary of the method: as §5
[27] = tested on: Klebsiella pneumoniae; assay: Antibacterial activity against ESBL-positive Klebsiella pneumoniae J 14368/08 after 24 hrs by broth microdilution method; assay type: functional; conditions: J 14368/08, 24 h; summary of the method: as §2
[28] = tested on: Candida albicans; assay: Antifungal activity against Candida albicans ATCC 44857 after 24 hrs by broth microdilution method; assay type: functional; conditions: ATCC 44857, 24 h; summary of the method: as §3
[29] = tested on: Mycobacterium kansasii; assay: Antimycobacterial activity against Mycobacterium kansasii 6509/96 after 14 days; assay type: functional; conditions: 6509/96, 336 h; summary of the method: as §1
[30] = tested on: Aspergillus fumigatus; assay: Antifungal activity against Aspergillus fumigatus 231 after 24 hrs by broth microdilution method; assay type: functional; conditions: Aspergillus fumigatus, 231, 24 h; summary of the method: as §3
[31] = tested on: HepG2; assay: Cytotoxicity against human HepG2 cells after 24 hrs by MTS assay; assay type: cell-based; conditions: HepG2, 24 h
Summary of the method: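 Hep G2 human liver cells (passage 3–4), 10 000 per well, in MEM with 1% glutamine, 10% fetal serum and 1% non-essential amino acids. Compounds were added from DMSO at eight increasing concentrations in quadruplicate. Exposure was 24 h at 37 °C in 5% CO₂, then MTS reagent for 1.5 h. Formazan was read at 490 nm and IC₅₀ derived as 50% of control viability.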

[32] = Selectivity ratio of IC50 for human HepG2 cell sto MIC90 for Staphylococcus aureus CCM 4516/08; assay type: functional
[33] = tested on: Enterococcus sp.; assay: Antibacterial activity against Enterococcus sp. J 14365/08 after 24 hrs by broth microdilution method; assay type: functional; conditions: J 14365/08, 24 h; summary of the method: as §2

Cc1cc(NS(=O)(=O)c2ccc(/N=C/c3cc(Cl)ccc3O)cc2)no1
MIC [1]: 16 µM (≈ 6.27 µg/mL)
MIC [2]: 31.2 µM (≈ 12.2 µg/mL)
MIC [3]: > 125 µM
MIC [4]: > 125 µM
MIC [5]: 8 µM (≈ 3.13 µg/mL)
MIC [6]: 125 µM (≈ 49 µg/mL)
MIC [7]: 500 µM (≈ 196 µg/mL)
MIC [8]: 15.6 µM (≈ 6.12 µg/mL)
MIC [9]: > 125 µM
MIC [10]: 8 µM (≈ 3.13 µg/mL)
MIC [11]: > 500 µM
MIC [12]: > 125 µM
MIC [13]: 125 µM (≈ 49 µg/mL)
MIC [14]: 250 µM (≈ 98 µg/mL)
Ratio [15]: 12.1
MIC [16]: 31.2 µM (≈ 12.2 µg/mL)
MIC [17]: > 125 µM
MIC [18]: > 125 µM
MIC [19]: 125 µM (≈ 49 µg/mL)
MIC [20]: 4 µM (≈ 1.57 µg/mL)
MIC [21]: ≥ 500 µM
MIC [22]: 31.2 µM (≈ 12.2 µg/mL)
Ratio [23]: 12.1
MIC [24]: 4 µM (≈ 1.57 µg/mL)
MIC [25]: > 500 µM
MIC [26]: 62.5 µM (≈ 24.5 µg/mL)
MIC [27]: 500 µM (≈ 196 µg/mL)
MIC [28]: > 125 µM
MIC [29]: 4 µM (≈ 1.57 µg/mL)
MIC [30]: > 125 µM
IC50 [31]: 193 µM
Ratio [32]: 6.1

Cc1cc(C)nc(NS(=O)(=O)c2ccc(NC(=O)c3cc(Cl)ccc3O)cc2)n1
MIC [1]: 62.5 µM (≈ 27.1 µg/mL)
MIC [2]: 15.6 µM (≈ 6.76 µg/mL)
MIC [4]: 125 µM (≈ 54.1 µg/mL)
MIC [5]: 62.5 µM (≈ 27.1 µg/mL)
MIC [6]: 125 µM (≈ 54.1 µg/mL)
MIC [8]: 15.6 µM (≈ 6.76 µg/mL)
MIC [10]: 32 µM (≈ 13.9 µg/mL)
MIC [11]: 31.2 µM (≈ 13.5 µg/mL)
MIC [33]: 125 µM (≈ 54.1 µg/mL)
MIC [13]: 62.5 µM (≈ 27.1 µg/mL)
MIC [14]: 125 µM (≈ 54.1 µg/mL)
Ratio [15]: 5.4
MIC [16]: 15.6 µM (≈ 6.76 µg/mL)
MIC [18]: 125 µM (≈ 54.1 µg/mL)
MIC [20]: 16 µM (≈ 6.93 µg/mL)
MIC [22]: 31.2 µM (≈ 13.5 µg/mL)
Ratio [23]: 5.4
MIC [24]: 16 µM (≈ 6.93 µg/mL)
MIC [25]: 250 µM (≈ 108 µg/mL)
MIC [26]: 32 µM (≈ 13.9 µg/mL)
MIC [29]: 62.5 µM (≈ 27.1 µg/mL)
IC50 [31]: 337 µM
Ratio [32]: 10.8

Cc1cc(NS(=O)(=O)c2ccc(NC(=O)c3cc(Cl)ccc3O)cc2)no1
MIC [1]: 16 µM (≈ 6.53 µg/mL)
MIC [2]: 125 µM (≈ 51 µg/mL)
MIC [3]: 500 µM (≈ 204 µg/mL)
MIC [4]: 500 µM (≈ 204 µg/mL)
MIC [5]: 8 µM (≈ 3.26 µg/mL)
MIC [6]: 125 µM (≈ 51 µg/mL)
MIC [8]: 15.6 µM (≈ 6.37 µg/mL)
MIC [9]: 500 µM (≈ 204 µg/mL)
MIC [10]: 16 µM (≈ 6.53 µg/mL)
MIC [11]: > 500 µM
MIC [12]: 500 µM (≈ 204 µg/mL)
MIC [13]: 125 µM (≈ 51 µg/mL)
MIC [14]: 250 µM (≈ 102 µg/mL)
MIC [16]: 125 µM (≈ 51 µg/mL)
MIC [17]: 500 µM (≈ 204 µg/mL)
MIC [18]: 500 µM (≈ 204 µg/mL)
MIC [19]: 250 µM (≈ 102 µg/mL)
MIC [20]: 8 µM (≈ 3.26 µg/mL)
MIC [22]: 31.2 µM (≈ 12.7 µg/mL)
MIC [24]: 8 µM (≈ 3.26 µg/mL)
MIC [25]: > 500 µM
MIC [26]: 62.5 µM (≈ 25.5 µg/mL)
MIC [28]: 500 µM (≈ 204 µg/mL)
MIC [29]: 8 µM (≈ 3.26 µg/mL)
MIC [30]: 500 µM (≈ 204 µg/mL)
